# Hit rate of the full screen: of about 120,000 compounds, about 20 (0.02%) were called active.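 The calls were made as follows: active = inhibition above 30.3% in the primary screen of four-compound pools, then above 30% when the compound was retested; inconclusive = passed the primary limit but could not be retested; inactive = the rest.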 For the sample, actives were picked, then their nearest neighbours and some compounds at random.
# Assay: clotrimazole potentiators killing C. albicans biofilm, primary screen, 4-compound mixtures (AID 1242);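 also: compounds exposed to preformed 24 h biofilms for 48 h; 0% = untreated biofilm control and 100% = clotrimazole plus chlorhexidine kill blank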
# Conditions: C. albicans biofilm persisters + clotrimazole, fluorescence viability, primary screen in compound mixtures, stronger effect = higher value
# Method in brief: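 Assay system: C. albicans biofilms / Medium: RPMI/MOPS medium, pH 7.0 / Schedule: biofilm formation 24 h, compound exposure 48 h, 37 °C / Measured by: Alamar Blue fluorescence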
# [1] = measured here: individual compound retest, at 61 µM
compound,measurement,setting,value
CC(=O)Nc1ccc(S(=O)(=O)NC2(C(F)(F)F)C(=O)NC(C)=C2C#N)cc1 (stereo not given),inhibition,at 7.6 µM unless noted,25.1% (inactive)
O=C(Nc1nnc(C2CC2)s1)C1=NN(C2CCS(=O)(=O)C2)C(=O)CC1 (stereo not given),inhibition,at 7.6 µM unless noted,7.46% (inactive)
COc1cccc(/C=C/C(=O)Nc2ccc3c(c2)OCCO3)c1,inhibition,at 7.6 µM unless noted,21.2% (inactive)
O=C(CC1CCCCC1)NCc1ccc(F)cc1,inhibition,at 7.6 µM unless noted,14.7% (inactive)
Cc1ccc(CN2CCN(Cc3ccc(OCCO)cc3)CC2CCO)o1 (stereo not given),inhibition,at 7.6 µM unless noted,19.8% (inactive)
COC(=O)c1cc(C(=O)OCC(=O)Nc2cc(C)on2)cc([N+](=O)[O-])c1,inhibition,at 7.6 µM unless noted,19.1% (inactive)
Cc1nc(=O)c(-c2ccccc2)c(C)n1-c1ccc(Br)cc1,inhibition,at 7.6 µM unless noted,15.2% (inactive)
O=C(CCc1ccccc1)NCCc1cccs1,inhibition,at 7.6 µM unless noted,19.8% (inactive)
Cc1ccc(C(=O)NNc2ncnc3ccccc23)cc1,inhibition,at 7.6 µM unless noted,25.7% (inactive)
CCOC(=O)C1CCN(c2ncnc3c2c(-c2ccccc2)cn3-c2ccc(C)cc2)CC1,inhibition,at 7.6 µM unless noted,10.1% (inactive)
O=C1CC(Cc2ccc(Cl)cc2)C(=O)N1c1cc(Cl)ccn1 (stereo not given),inhibition,at 7.6 µM unless noted,15.9% (inactive)
CCc1ccccc1NC(=O)CSc1nnc(CCNC(=O)OC(C)(C)C)o1,inhibition,at 7.6 µM unless noted,24.5% (inactive)
O=C(O)c1cccc(NC(=O)c2cc(-c3cccc(Cl)c3)nc3ccccc23)c1,inhibition,at 7.6 µM unless noted,16.3% (inactive)
Cn1cnnc1SCC(=O)Nc1ccc(N2CCOCC2)cc1,inhibition,at 7.6 µM unless noted,1.33% (inactive)
COc1c(C)cc(C(=O)C2CCCN(S(=O)(=O)c3c(C)noc3C)C2)cc1C (stereo not given),inhibition,at 7.6 µM unless noted,2.3% (inactive)
COc1cc(N2C(=O)c3ccccc3C2=O)c(Cl)cc1C(=O)OCC(=O)N1CCOCC1,inhibition,at 7.6 µM unless noted,3.87% (inactive)
COc1ccc(CCNC(=O)C(=O)Nc2ccc3nc4n(c(=O)c3c2)CCCCC4)cc1OC,inhibition,at 7.6 µM unless noted,5.01% (inactive)
O=C(O)c1ccc(/C=N/NC(=S)NCc2ccccc2)cc1,inhibition,at 7.6 µM unless noted,10.6% (inactive)
COc1ccc(-c2[nH]ncc2CN(Cc2nccn2C)C(C)C)cc1F,inhibition,at 7.6 µM unless noted,6.59% (inactive)
Cc1ccc(NC(=O)c2ccccn2)cc1S(=O)(=O)N1CCOCC1,inhibition,at 7.6 µM unless noted,7.29% (inactive)
Cc1ccc(NC(=S)N(CCN(C)C)Cc2cccs2)cc1C,inhibition,at 7.6 µM unless noted,17.2% (inactive)
O=[N+]([O-])c1cccc2ncccc12,inhibition,at 7.6 µM unless noted,12.4% (inactive)
COc1cccc(N2C(=O)CC(N3CCc4ccccc4C3)C2=O)c1 (stereo not given),inhibition,at 7.6 µM unless noted,17.8% (inactive)
CCOc1cc(NC(=S)NCc2ccco2)c(OCC)cc1NC(=O)c1ccco1,inhibition,at 7.6 µM unless noted,2.67% (inactive)
N/C(=N\OC(=O)c1ccc2c(c1)OCO2)c1ccc(Br)cc1,inhibition,at 7.6 µM unless noted,8.49% (inactive)
CC(=O)Cn1ncc(N2CCOCC2)c(Br)c1=O,inhibition,at 7.6 µM unless noted,-3.05% (inactive)
Cn1nnnc1SCC(=O)NNC(=O)c1ccc(Br)cc1,inhibition,at 7.6 µM unless noted,11.2% (inactive)
CCCCN(C(=O)COc1ccc(NC(C)=O)cc1)C1CCS(=O)(=O)C1 (stereo not given),inhibition,at 7.6 µM unless noted,12.9% (inactive)
O=C(c1cn2ccccc2n1)N1CCc2c([nH]c3ccccc23)C1c1ccccn1 (stereo not given),inhibition,at 7.6 µM unless noted,0.31% (inactive)
O=c1[nH]c(N2CCN(Cc3ccc4c(c3)OCO4)CC2)nc2c1CCCC2,inhibition,at 7.6 µM unless noted,6.65% (inactive)
CCOC(=O)c1c(-c2cccc(N)c2)cn2ccccc12,inhibition,at 7.6 µM unless noted,6.08% (inactive)
O=C(Nc1ccc2c(c1)C(=O)OC2)Nc1cccc2ccccc12,inhibition,at 7.6 µM unless noted,-1.47% (inactive)
CC(Oc1ccc(Br)cc1Br)C(=O)NC1CCCC1 (stereo not given),inhibition,at 7.6 µM unless noted,19.2% (inactive)
COc1ccc(CC(=O)NCC(=O)N/N=C/c2cc(Br)ccc2OC)cc1,inhibition,at 7.6 µM unless noted,19.3% (inactive)
CCOC(=O)/C(C#N)=C/c1ccc(N2CCCCC2)cc1,inhibition,at 7.6 µM unless noted,16.2% (inactive)
CCc1ccc(Nc2nnc(SCC(=O)c3ccc4c(c3)NC(=O)CO4)s2)cc1,inhibition,at 7.6 µM unless noted,10.2% (inactive)
COc1ccc(C(=O)OCC(=O)NCC2CCCO2)cc1[N+](=O)[O-] (stereo not given),inhibition,at 7.6 µM unless noted,12.1% (inactive)
CN(c1ccccc1)S(=O)(=O)c1cc(C(=O)OCC(=O)N2CCN(C(=O)c3ccco3)CC2)ccc1Cl,inhibition,at 7.6 µM unless noted,13.3% (inactive)
COc1cc2c(cc1OC)CC1(CCCCC1)N=C2,inhibition,at 7.6 µM unless noted,4.41% (inactive)
Cc1ccc(C2CC(c3cccc(NS(C)(=O)=O)c3)=NN2S(C)(=O)=O)cc1 (stereo not given),inhibition,at 7.6 µM unless noted,16% (inactive)
COCCC(=O)Nc1ccc2c(c1)CN(C(=O)CCOC)CC2,inhibition,at 7.6 µM unless noted,18% (inactive)
CC(C)(C)c1cc(NC(=O)NN2CCOCC2)nn1-c1c(Cl)cc(Cl)cc1Cl,inhibition,at 7.6 µM unless noted,5.67% (inactive)
C=CCOCCN(C)C1=NS(=O)(=O)c2ccccc21,inhibition,at 7.6 µM unless noted,3.65% (inactive)
CN(C)S(=O)(=O)c1cccc(NC(=O)COC(=O)c2cc(=O)[nH]c(=O)[nH]2)c1,inhibition,at 7.6 µM unless noted,26.1% (inactive)
CCOCCCN(C(=O)Cn1nnc(-c2ccc(OC)c(OC)c2)n1)C(CC)C(=O)NC1CCCC1 (stereo not given),inhibition,at 7.6 µM unless noted,18.7% (inactive)
Cc1cccc(N2CCN(c3ccc(C(N)=O)cc3[N+](=O)[O-])CC2)c1C,inhibition,at 7.6 µM unless noted,16.6% (inactive)
CCOC(=O)C1CCN(CCC(=O)Nc2cccc(C)c2)CC1,inhibition,at 7.6 µM unless noted,9.47% (inactive)
OCCC1CN(Cc2cccc(OC3CCCC3)c2)CCN1Cc1ccsc1 (stereo not given),inhibition,at 7.6 µM unless noted,13.6% (inactive)
CN(C)N(C)C(=O)C(O)(c1ccccc1)c1ccccc1,inhibition,at 7.6 µM unless noted,8.15% (inactive)
CCOc1ccc(NS(=O)(=O)c2ccc(C)c(C(N)=O)c2)cc1,inhibition,at 7.6 µM unless noted,13.4% (inactive)
CCC(C)(C)NC(=O)/C=C/c1cc(OC)c(OC)c(S(=O)(=O)N2CCc3ccccc32)c1,inhibition,at 7.6 µM unless noted,12.1% (inactive)
Cc1ccc(S(=O)(=O)/N=C(/Nc2ccc3[nH]c(=O)[nH]c3c2)c2ccccc2)cc1,inhibition,at 7.6 µM unless noted,25.2% (inactive)
CCCCN(CC)CCNC(=O)CCNC(=O)Cn1ccc2ccccc2c1=O,inhibition,at 7.6 µM unless noted,8.03% (inactive)
CN(CC(O)COc1ccc(S(=O)(=O)N2CCOCC2)cc1Cl)C1CCCCC1 (stereo not given),inhibition,at 7.6 µM unless noted,28.8% (inactive)
Nc1nc(NCC2CCCO2)nc(Nc2ccccc2F)c1[N+](=O)[O-] (stereo not given),inhibition,at 7.6 µM unless noted,13.6% (inactive)
Cn1nc(C(C)(C)C)c([N+](=O)[O-])c1C(N)=O,inhibition,at 7.6 µM,56.6% (inactive)
same,inhibition,[1],-53.4%
O=C1N(c2ccccc2)C(=Nc2ccccc2)SC12CC2,inhibition,at 7.6 µM unless noted,16.8% (inactive)
CCN(CC)CCN(C(=O)c1ccc(N2C(=O)CCC2=O)cc1)c1nc2cc3c(cc2s1)OCO3,inhibition,at 7.6 µM unless noted,4.15% (inactive)
CCC(=O)NC(=S)Nc1ccc(NC(=O)c2ccco2)c(Cl)c1,inhibition,at 7.6 µM unless noted,2.96% (inactive)
O=C(c1cccc([N+](=O)[O-])c1)N1CCN(C(=O)c2ccco2)CC1,inhibition,at 7.6 µM unless noted,0.32% (inactive)
COC(=O)c1cccc(NS(C)(=O)=O)c1,inhibition,at 7.6 µM unless noted,13.2% (inactive)
Cn1ccc(NC(=O)Nc2ccc(Cl)cc2)n1,inhibition,at 7.6 µM unless noted,16.2% (inactive)
Cc1ccc(O)c(NC(=S)NC(=O)COc2ccc(Br)cc2)c1,inhibition,at 7.6 µM unless noted,9.22% (inactive)
CCN(CC)C(=O)C(=O)Nc1cccc(Br)c1,inhibition,at 7.6 µM unless noted,10% (inactive)
COc1ccccc1CNC(=O)CNC(=O)c1cn(-c2ccccc2OC)c(=O)c2ccccc12,inhibition,at 7.6 µM unless noted,24.6% (inactive)
OCCC1CN(Cc2ccc(Oc3ncccn3)cc2)CCN1CCc1ccccc1 (stereo not given),inhibition,at 7.6 µM unless noted,23.9% (inactive)
CC(NCc1nc2ccccc2n1C)C12CC3CC(CC(C3)C1)C2 (stereo not given),inhibition,at 7.6 µM,63.4% (inactive)
same,inhibition,[1],0.64%
O=C(NC(=S)Nc1ccc(S(=O)(=O)Nc2ncccn2)cc1)c1cccc(Br)c1,inhibition,at 7.6 µM unless noted,20.2% (inactive)
Nc1c(N(CCO)C(=O)C2CCCCC2)c(=O)[nH]c(=O)n1Cc1ccccc1,inhibition,at 7.6 µM unless noted,4.09% (inactive)
Cc1cc(C)c(C)c(S(=O)(=O)N[C@@H](C)C(=O)OC(C)C(=O)NC(N)=O)c1C (stereo not given in full),inhibition,at 7.6 µM unless noted,14.7% (inactive)
Cc1ccc(S(=O)(=O)/N=C(\N)c2ccc(F)cc2)cc1,inhibition,at 7.6 µM unless noted,3.79% (inactive)
O=C(OCc1ccc([N+](=O)[O-])cc1)c1ccccn1,inhibition,at 7.6 µM unless noted,15% (inactive)
Cc1cc(C)n(-c2ccc(C(=O)O)cc2[N+](=O)[O-])n1,inhibition,at 7.6 µM unless noted,2.45% (inactive)
COc1cc(N/C=C2\CC(=O)NC(C)=C2C#N)cc(OC)c1OC,inhibition,at 7.6 µM unless noted,14.1% (inactive)
O=C(Nc1ccc(F)cc1)N1CCCC(c2nc3c(nnn3Cc3ccccc3Cl)c(=O)[nH]2)C1 (stereo not given),inhibition,at 7.6 µM unless noted,11.9% (inactive)
NC(=O)Cc1nc2scc(-c3ccc(Cl)cc3)c2c(=O)[nH]1,inhibition,at 7.6 µM unless noted,4.85% (inactive)
CC(=O)Nc1ccc(OCC(=O)NCc2ccc(C)cc2)cc1,inhibition,at 7.6 µM unless noted,10.5% (inactive)
COc1ccc(C2NC(=S)NC3=C2CCc2ccccc23)cc1OC (stereo not given),inhibition,at 7.6 µM unless noted,18.9% (inactive)
COc1ccc(Cl)cc1CSc1ncn[nH]1,inhibition,at 7.6 µM unless noted,13.5% (inactive)
COc1cccc(-n2c(=S)sc3c(=O)n(-c4ccccc4OC)c(SCC4OCCO4)nc32)c1,inhibition,at 7.6 µM unless noted,28.1% (inactive)
OC1CCCN(c2ncnc3c2nnn3Cc2c(F)cccc2Cl)C1 (stereo not given),inhibition,at 7.6 µM unless noted,19.6% (inactive)
Cc1cnc(C(=O)OCC(=O)N2CCc3ccccc32)cn1,inhibition,at 7.6 µM unless noted,-4.77% (inactive)
COCCn1c(C)cc(C(=O)CSc2nc3ccccc3c(=O)n2C(C)COC)c1C (stereo not given),inhibition,at 7.6 µM unless noted,8.22% (inactive)
Cc1nc(CNS(=O)(=O)c2cc([N+](=O)[O-])ccc2C)cs1,inhibition,at 7.6 µM unless noted,22.4% (inactive)
CCCCCCCC(=O)OC(CN1CCCCCC1)CN1CCCC1=O (stereo not given),inhibition,at 7.6 µM unless noted,0.73% (inactive)
COc1ccccc1N1CCN(C(=O)CSc2ncnc3c2cnn3-c2ccc(C)c(C)c2)CC1,inhibition,at 7.6 µM unless noted,19.7% (inactive)
CCOc1cc(C2C(C(=O)OC(C)C)=C(C)NC3=C2C(=O)CCC3)cc([N+](=O)[O-])c1O (stereo not given),inhibition,at 7.6 µM unless noted,16.6% (inactive)
COc1ccc(C)cc1NC(=O)NCc1ccccn1,inhibition,at 7.6 µM unless noted,16.2% (inactive)
CC(/C=C/c1ccco1)=N/NC(=O)C1COc2ccccc2O1 (stereo not given),inhibition,at 7.6 µM unless noted,16.1% (inactive)
COc1ccc(-n2c(C)nn(CC3CC3)c2=O)cc1,inhibition,at 7.6 µM unless noted,-10.4% (inactive)
Cc1ccnc2nc(C(=O)OCC(=O)N(CC(C)C)CC(C)C)nn12,inhibition,at 7.6 µM unless noted,6.65% (inactive)
CNC(=S)N1CCC(NC(=O)C(Cc2ccc(F)cc2)NC(C)=O)CC1 (stereo not given),inhibition,at 7.6 µM unless noted,5.74% (inactive)
COc1ccc(CC(=O)NCc2nnc(SCC(=O)Nc3nccs3)n2C)cc1,inhibition,at 7.6 µM unless noted,7.45% (inactive)
